The list is not random: actives were taken first. Their share in the collection is about 3.7%.
KCC2 mod: KCC2 (human) Cl- transport modulation; KCC2 cells, thallium flux FluoZin-2 fluorescence; B-score of Tl+ flux slope (higher = more flux/activation; lower = inhibition) at 10 µM; 2.2% of 190,000 active; AID 1456;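 active = thallium flux slope and its plate-corrected score both differing from the plate sample mean at a set confidence after two filtering rounds, in either direction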;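 also: slope of fluorescence scaled to starting intensity during 10 to 20 s after thallium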
Target sequence (Q9H2X9 whole entry, looked up): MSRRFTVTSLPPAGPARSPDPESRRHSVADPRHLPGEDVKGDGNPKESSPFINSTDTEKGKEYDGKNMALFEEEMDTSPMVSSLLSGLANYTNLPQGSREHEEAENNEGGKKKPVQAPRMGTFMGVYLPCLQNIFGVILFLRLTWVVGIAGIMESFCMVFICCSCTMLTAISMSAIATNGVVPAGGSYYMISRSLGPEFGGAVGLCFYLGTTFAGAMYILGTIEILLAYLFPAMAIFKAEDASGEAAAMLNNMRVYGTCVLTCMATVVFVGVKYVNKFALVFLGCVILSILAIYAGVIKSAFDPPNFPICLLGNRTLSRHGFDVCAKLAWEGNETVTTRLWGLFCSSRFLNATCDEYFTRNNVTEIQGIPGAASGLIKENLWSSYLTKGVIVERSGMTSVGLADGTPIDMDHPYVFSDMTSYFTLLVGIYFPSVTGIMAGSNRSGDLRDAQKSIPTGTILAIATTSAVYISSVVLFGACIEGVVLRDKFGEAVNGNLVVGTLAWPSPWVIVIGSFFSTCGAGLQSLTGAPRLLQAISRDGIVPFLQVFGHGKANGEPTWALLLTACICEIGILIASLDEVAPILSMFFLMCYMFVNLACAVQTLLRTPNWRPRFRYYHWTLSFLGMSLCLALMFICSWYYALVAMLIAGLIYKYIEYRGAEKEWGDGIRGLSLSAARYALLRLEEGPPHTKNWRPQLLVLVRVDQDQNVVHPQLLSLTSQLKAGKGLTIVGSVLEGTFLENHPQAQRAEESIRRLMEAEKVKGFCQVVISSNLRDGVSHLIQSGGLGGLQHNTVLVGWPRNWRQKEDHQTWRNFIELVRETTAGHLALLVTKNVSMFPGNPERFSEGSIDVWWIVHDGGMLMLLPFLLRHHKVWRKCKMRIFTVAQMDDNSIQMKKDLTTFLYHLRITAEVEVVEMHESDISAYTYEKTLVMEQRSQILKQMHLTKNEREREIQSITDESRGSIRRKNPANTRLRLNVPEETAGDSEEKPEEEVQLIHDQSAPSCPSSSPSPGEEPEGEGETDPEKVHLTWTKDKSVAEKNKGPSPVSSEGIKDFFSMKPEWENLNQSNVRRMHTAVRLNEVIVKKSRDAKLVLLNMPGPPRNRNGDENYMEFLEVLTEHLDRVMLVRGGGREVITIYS
PKD1 inh: PKD1 (human) kinase inhibition; Q15139; inhibition, % (test concentration not listed); AID 797; 0.056% of 200,000 active; PKD1 kinase fluorescence polarization assay; in the data active = inhibition above about 50%
m-calpain inh: inhibitors of pig calpain II | purified calpain II, fluorogenic peptide substrate, 30 min | inhibition, % at 16 µM | 0.37% of 220,000 active;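 active = inhibition above about 50%, limit read from the data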
MDM2 E3 inh: Mdm2 E3 ligase (human) inhibition | signal enhancement, % at 5 µM | cell-based MDM2 ubiquitination luciferase reporter, 2 h; 0 = plate control, 100 = twice control, blank-subtracted | 0.11% of 210,000 active | AID 1230 | Q00987;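 active = signal enhancement of 30% or more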;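 also: luminescence tracks abundance of the self-degrading MDM2-luciferase fusion protein; higher signal means inhibition of MDM2 E3 ligase activity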
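test system = mammalian cells stably expressing self-ubiquitinating, self-degrading MDM2 E3–luciferase fusion | quantity = 2000 cells/well | incubation = cell settling 4 h, compound treatment 2 h, both 37 °C | signal = luminescence with SteadyLite reagent, 15 min at room temperature | evaluation = % enhancement relative to plate controls after blank subtraction | benchmarks = plate controls and plate blanks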
ROMK mod: modulates human ROMK potassium channel activity; Tet-inducible ROMK, thallium flux fluorescence; actives lie on both sides; B-score at 10 µM; 2% of 130,000 active; AID 1918;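 active = signal ratio slope over the read window, or its plate-corrected B-score, at least 3 SD from the plate mean, either direction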;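 also: B-score of the F/F0 ratio slope over 7 to 12 s after thallium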
Arbovirus inh: arbovirus infection inhibition; arbovirus infection cell-based antiviral screen; inhibition, % at 10 µM; 0.37% of 200,000 active; AID 1251; in the data active = inhibition above about 30%
KCC2 sec1: KCC2 (human) modulation, secondary assay. normalised thallium flux (F/F0 slope) at 10 µM. shares compounds with KCC2 mod. HEK293-KCC2, thallium flux, FluoZin2 fluorescence; stronger effect = higher value. AID 1713. 15% of 3,700 active;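 active = thallium flux slope above the same plate's solvent-only control mean plus 3 SD; inconclusive = the two replicate wells disagree; inactive = no significant difference from solvent-only control wells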
KCC2 bumet counter: thallium flux despite bumetanide block in KCC2 cells, secondary assay 3 | 49% of 3,700 active | AID 1714 | shares compounds with KCC2 mod | HEK293-KCC2 + bumetanide/ouabain, thallium flux FluoZin2; stronger effect = higher value | normalized thallium flux at 10 µM;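 active = thallium entry rate above the same plate's blocked-transporter control wells by more than 3 SD; inconclusive = the two repeat wells disagree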;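 also: raw slope of fluorescence over initial fluorescence between 10 and 20 s after thallium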
KCC2 secondary2: confirmation of human KCC2 transport modulators; 23% of 3,700 active; shares compounds with KCC2 mod; HEK293-KCC2, thallium flux FluoZin2 fluorescence; actives lie on both sides; F/F0 rise rate, 10–20 s post-thallium; normalized thallium flux at 10 µM;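 active = thallium flux slope more than 3 SD above or below the plate's solvent-only control mean, mostly below; inconclusive = the two repeat wells disagreed; inactive = no significant shift from solvent-only controls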;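 also: raw slope with 0.1% DMSO as baseline and bumetanide as block control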
HEK counter1: parental HEK flux effect, counter-screen. shares compounds with KCC2 mod. HEK293 parental cells, thallium flux FluoZin2, ouabain; baseline-ratio fluorescence slope, 10–20 s after thallium. thallium flux rate (normalised fluorescence) at 10 µM. 46% of 3,700 active. AID 1716;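 active = thallium flux rate significantly above the same plate's solvent-only control wells, beyond their mean plus 3 SD; inconclusive = the two replicate wells gave conflicting results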
KCC2 retest ouab: KCC2 (human) modulation, ouabain retest; raw Tl+ flux slope (below DMSO = inhibition, above = activation) at 10 µM; shares compounds with KCC2 mod; HEK293-KCC2, thallium flux FluoZin2 fluorescence; bidirectional: low = inhibitor, high = activator; 48% of 3,700 active; AID 1717;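 active = thallium flux slope beyond 3 SD from same-plate DMSO control mean in most replicates, usually higher, sometimes lower; inconclusive = repeat tests gave conflicting results; inactive = no significant difference from controls in most replicates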;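 also: slope of initial-normalized fluorescence between seconds 10 and 20 after thallium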
HEK counter2: parental HEK flux effect, counter-screen 2 | shares compounds with KCC2 mod | HEK293 parental, thallium flux FluoZin-2 fluorescence slope | thallium flux slope at 10 µM | 33% of 3,700 active | AID 1718;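 active = thallium flux slope above the same plate's solvent-control mean plus 3 SD in both duplicate wells; inconclusive = duplicate wells that disagreed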;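 also: run without ouabain in cells lacking the KCC2 cotransporter; slope of fluorescence scaled to its starting value between 10 and 20 s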
Starred values were filed as active, the others as inactive; u = inconclusive; x = not tested or not shown.

SMILES	KCC2 mod	PKD1 inh	m-calpain inh	MDM2 E3 inh	ROMK mod	Arbovirus inh	KCC2 sec1	KCC2 bumet counter	KCC2 secondary2	HEK counter1	KCC2 retest ouab	HEK counter2
S=C(Nc1ccccc1)Nc1cccc(Cl)c1Cl	17.1*	-3.9	25.9	-2.0	0.0345	-3.2	0.00532	0.0161*	0.0319	0.0121*	u	0.0138*
CCOC(=O)Cc1csc(NC(=S)NC(=O)c2cccc([N+](=O)[O-])c2)n1	9.62*	5.5	1.1	x	0.0686	-4.2	0.0139*	0.034*	0.0356	0.0137*	0.0343*	0.0113
Cc1ccc2c(C)cc(=S)[nH]c2c1	28.8*	0.4	27.7	-8.3	-1.06	-0.4	0.0079	0.0197*	0.0363	0.024*	0.0301*	0.021*
O=[N+]([O-])c1ccc(C2=NCCO2)cc1	-0.0145	x	-2.8	x	x	x	x	x	x	x	x	x
Nn1c(Cc2cccc3ccccc23)n[nH]c1=S	-2.4	-1.4	17.3	-5.9	x	5.0	x	x	x	x	x	x
COc1c(Cl)cc(C(=O)NN)cc1Cl	-0.675	4.8	21.2	-17.9	-0.671	-5.9	x	x	x	x	x	x
N#Cc1ccc(-n2nccc2-c2cnc3n(c2=O)CCS3)cc1	-0.614	-13.9	11.8	-16.2	0.217	8.6	x	x	x	x	x	x
Cc1onc(-c2ccccc2)c1C(=O)NNC(=S)NC(=O)c1ccc2c(c1)OCO2	16*	x	-36.4	-18.4	x	x	0.014*	0.0343*	0.0355	u	0.0299*	u
CC(C)(C)NC(=O)NC(=O)CSc1ncccn1	0.0652	-3.2	4.4	-1.8	0.634	1.2	x	x	x	x	x	x
S=c1[nH]nc(-c2ccccn2)n1/N=C/c1ccc(Cl)c(Cl)c1	40.9*	x	-2.5	-5.3	x	x	0.00562	0.109*	0.0544*	0.0408*	0.0665*	0.0306*
Cc1cc(C(=O)CSc2nnc(-c3cccc(F)c3)n2N)c(C)n1Cc1ccc2c(c1)OCO2	x	12.8	-153.8	-11.4	-1.17	-1.5	0.0075	0.00395	0.0285	0.00697	0.019	0.0103
COc1ccc2nc(SCC(=O)NCC(F)(F)F)[nH]c2c1	-0.47	-5.8	-25.2	2.4	-0.117	3.9	x	x	x	x	x	x
O=C(c1ccc2c(=O)n(C3CCCC3)c(=S)[nH]c2c1)N1CCCCCC1	5.32*	-5.8	5.7	-19.2	-0.824	-1.6	0.0187	0.0247*	0.0298	0.0101*	0.0188	0.0128*
C[C@@H]1CC[C@H]2C(=O)N3[C@@H](CC[C@@H](C)[C@@H]3c3ccc(Br)cc3)C(=O)N2[C@H]1c1ccc(Br)cc1	5.35*	-11.9	-15.9	x	0.0539	-20.3	0.00692	0.00528	0.0278	0.00784	0.0184	0.0112
Cc1ccc(-n2nnnc2SCC(=O)N2CCc3ccccc3C2)cc1	-3.61*	-12.5	39.4	-12.6	0.593	-1.7	0.00749	0.00594	0.0284	0.00715	0.0211*	0.0106
CC1Cc2ccccc2N1Cc1nc2scc(-c3cccs3)c2c(=O)[nH]1 (stereo unspecified)	3.89*	-7.1	-56.1	-21.9	x	12.8	0.00792	0.0094*	0.0285	0.00715	0.0208	0.00927
CSc1nc2ccc(NS(=O)(=O)c3ccc([N+](=O)[O-])cc3)cc2s1	-1.79	x	-2.7	-12.8	x	x	x	x	x	x	x	x

High-throughput results deposited in PubChem BioAssay by several laboratories.
